Laboratory results from paper PMC5553550 (Nature nanotechnology, 2017).

Assays:
[1] = tested on: pSmad1/5; assay: Western blot of Smad phosphorylation in C2C12 cells; type: cell-based, mouse
[2] = tested on: BMP-2 signaling in C2C12 cells; assay: BMP-2 induced ALP activity in C2C12 cells; type: cell-based, mouse; settings: BMP-2 75 ng/mL, 3 days; for enhancement of BMP-2 induced ALP activity, in words: PA or monosaccharide 25 μM, n = 8
[3] = tested on: BMP-4 signaling in C2C12 cells; assay: BMP-4 induced ALP activity in C2C12 cells; type: cell-based, mouse; settings: BMP-4 75 ng/mL, monosaccharide 1 25 μM, 3 days; n = 8
How it was run: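 C2C12 cells were co-treated with BMP-4 (75 ng/mL) and either the glycopeptide amphiphile nanostructure or the free sulfated monosaccharide, each at 25 μM. Osteoblast differentiation was read out as alkaline phosphatase (ALP) activity. Results are reported as mean ± SEM with n = 8.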

[4] = SAXS / cryo-TEM of self-assembly; type: physicochemical; settings: cryo-TEM at 25 μM or SAXS
[5] = tested on: noggin; settings: C2C12 cells; ref [5],[41]; cited from earlier work
[6] = tested on: noggin; assay: SPR binding to immobilized noggin; settings: heparin 0.01-100 µM or PA 1 10-60 µM; HEPES buffer pH 7.6, 25 °C
[7] = tested on: C2C12 cells; assay: Mineralization assay; type: cell-based, mouse; settings: BMP-2 100 ng/mL; heparin 0.62 μM (10 μg/mL) or PA 25 μM; 10 days
[8] = tested on: BMP-2; settings: known effect; ref [4],[5]; cited from earlier work

| Molecule | BMP-2 mediated Smad phosphorylation with LDN-193189 ([1]; LDN-193189 0.5 μM, BMP-2 75 ng/mL, regardless of heparin or PA 1) | enhancement of BMP-2 induced ALP activity, in words [2] | amplification of BMP-4 signaling (ALP activity) [3] | self-assembly / supramolecular structure [4] | pSmad1/5 accumulation with BMP-2 ([1]; BMP-2 75 ng/mL, 3 h, heparin 0.62 μM or PA 1 25 μM, n = 3) | pSmad1/5 accumulation without BMP-2 ([1]; heparin 0.62 μM or PA 1 25 μM, no BMP-2) | enhancement of ALP expression vs BMP-2 alone, factor ([2]; normalized to DNA, dose response for heparin and HS) | effect on noggin activity [5] | SPR binding to noggin [6] | matrix mineralization of C2C12 cells [7] | half-life of BMP-2 [8] |
| --- | --- | --- | --- | --- | --- | --- | --- | --- | --- | --- | --- |
| c1ccc2c(-c3cnn4cc(-c5ccc(N6CCNCC6)cc5)cnc34)ccnc2c1 [LDN-193189] | impeded the BMP-2 mediated phosphorylation of Smads |  |  |  |  |  |  |  |  |  |  |
| CC(=O)N[C@H]1[C@H](OCCN=[N+]=[N-])O[C@H](COS(=O)(=O)O)[C@@H](OS(=O)(=O)O)[C@@H]1OS(=O)(=O)O [monosaccharide 1, 2-Azidoethyl 2-acetamido-3,4,6-tri-O-sulfo-2-deoxy-β-D-glycopyranoside] |  | found this not to be the case | found this not to be the case | absence of any significant supramolecular structure |  |  |  |  |  |  |  |
| Heparin |  | more potent response than HS |  |  | significantly higher relative to that with BMP-2 alone | did not enhance accumulation of pSmad proteins | 5 | binds and inhibits noggin activity, thereby rescuing BMP signaling and the subsequent ALP expression in C2C12 cells | did not observe a strong binding to noggin | inhibited BMP-2 (100 ng/mL) dependent mineralization | prolong the half-life of BMP-2 |
